Test results: ChEMBL document CHEMBL3875209, “Synthesis and biological evaluation of cis-restricted triazole/tetrazole mimics of combretastatin-benzothiazole hybrids as tubulin polymerization inhibitors and apoptosis inducers” (Bioorg Med Chem, 2017)

Tests used:
Format in all cases: functional, cell-based
[1] = Antiproliferative activity against human HepG2 cells after 48 hrs by MTT assay; settings: HepG2, 48 h
Summary of the method: (§1)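 MTT assay. Cells seeded in DMEM with 10% FBS and left 24 h at 37 °C in CO2 before compound treatment for 48 h. MTT (5 mg/mL stock) added for 4 h, formazan dissolved in DMSO, absorbance read at 570 nm. IC50 taken as the mean of three independent experiments.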

[2] = Antiproliferative activity against human DU145 cells after 48 hrs by MTT assay; settings: DU-145, 48 h; summary of the method: as §1
[3] = Antiproliferative activity against human MCF7 cells after 48 hrs by MTT assay; settings: MCF7, 48 h; summary of the method: as §1
[4] = Antiproliferative activity against human HeLa cells after 48 hrs by MTT assay; summary of the method: as §1
[5] = Antiproliferative activity against human A549 cells after 48 hrs by MTT assay; settings: A549, 48 h; summary of the method: as §1

Row | SMILES | IC50 [1] [µM] | IC50 [2] [µM] | IC50 [3] [µM] | IC50 [4] [µM] | IC50 [5] [µM]
1 | COc1cc(-c2cn(-c3ccc(-c4nc5cc(OC)c(OC)c(OC)c5s4)cc3)nn2)cc(OC)c1OC | 15.5 | 14.8 | 9.12 | 11.5 | 8.54
2 | COc1cc(-c2nnnn2-c2ccc(-c3nc4cc(OC)c(OC)c(OC)c4s3)cc2)cc(OC)c1OC | 8.51 | 7.24 | 8.68 | 6.16 | 3.54
3 | COc1ccc2nc(-c3ccc(-n4cc(-c5cc(OC)c(OC)c(OC)c5)nn4)cc3)sc2c1 | 12.4 | 12.3 | 22.9 | 11.5 | 6.3
4 | COc1cc(OC)c2sc(-c3ccc(-n4cnnc4-c4cc(OC)c(OC)c(OC)c4)c(OC)c3)nc2c1 | 9.2 | 10.2 | 8.57 | 6.45 | 7.24
5 | COc1cc(-c2cn(-c3ccc(-c4nc5ccc(F)cc5s4)cc3)nn2)cc(OC)c1OC | 7.76 | 8.12 | 10.7 | 3.46 | 1.41
6 | COc1ccc2nc(-c3ccc(-n4cnnc4-c4cc(OC)c(OC)c(OC)c4)c(OC)c3)sc2c1 | 9.05 | 11.6 | 14.7 | 8.76 | 9.06
7 | COc1ccc2nc(-c3ccc(-n4cc(-c5cc(OC)c(OC)c(OC)c5)nn4)c(C)c3)sc2c1 | 20.1 | 18.2 | 22 | 13.1 | 15.8
8 | COc1ccc2nc(-c3ccc(-n4nnnc4-c4cc(OC)c(OC)c(OC)c4)cc3)sc2c1 | 9.05 | 9.12 | 11.2 | 6.6 | 3.8
9 | COc1cc(OC)c2sc(-c3ccc(-n4cc(-c5cc(OC)c(OC)c(OC)c5)nn4)c(OC)c3)nc2c1 | 1.47 | 0.41 | 4.36 | 0.37 | 0.24
10 | COc1ccc2nc(-c3ccc(-n4nnnc4-c4cc(OC)c(OC)c(OC)c4)c(C)c3)sc2c1 | 10.5 | 15.9 | 12.6 | 11 | 4.78
11 | COc1cc(-c2nc3ccc(F)cc3s2)ccc1-n1cc(-c2cc(OC)c(OC)c(OC)c2)nn1 | 13.9 | 14.2 | 16.1 | 10.1 | 6.02
12 | COc1cc(-c2nc3cc(OC)c(OC)c(OC)c3s2)ccc1-n1cc(-c2cc(OC)c(OC)c(OC)c2)nn1 | 29.9 | 15.9 | 27.8 | 17.8 | 11
13 | COc1cc(OC)c2sc(-c3ccc(-n4cnnc4-c4cc(OC)c(OC)c(OC)c4)c(C)c3)nc2c1 | 2.54 | 1.04 | 5.35 | 0.93 | 0.26
14 | COc1cc(-c2cn(-c3ccc(-c4nc5cc(OC)c(OC)c(OC)c5s4)cc3C)nn2)cc(OC)c1OC | 18.6 | 15.8 | 20.8 | 11.3 | 9.77
15 | COc1ccc2nc(-c3ccc(-n4cnnc4-c4cc(OC)c(OC)c(OC)c4)cc3)sc2c1 | 11.6 | 11.2 | 9.5 | 10 | 7.24
16 | COc1cc(-c2nc3cc(OC)c(OC)c(OC)c3s2)ccc1-n1nnnc1-c1cc(OC)c(OC)c(OC)c1 | 16 | 10.8 | 16.6 | 5.79 | 3.8
17 | COc1cc(OC)c2sc(-c3ccc(-n4cc(-c5cc(OC)c(OC)c(OC)c5)nn4)c(C)c3)nc2c1 | 15.5 | 10.2 | 18.8 | 8.12 | 7.76

Row | SMILES | IC50 [1] [µM] | IC50 [2] [µM] | IC50 [3] [µM] | IC50 [4] [µM] | IC50 [5] [µM]
18 | COc1cc(-c2nc3ccc(F)cc3s2)ccc1-n1nnnc1-c1cc(OC)c(OC)c(OC)c1 | 1.24 | 4.77 | 1.52 | 4.36 | 1.38
19 | COc1cc(OC)c2sc(-c3ccc(-n4nnnc4-c4cc(OC)c(OC)c(OC)c4)c(C)c3)nc2c1 | 9.74 | 11.7 | 17.2 | 8.7 | 5.38
20 | COc1cc(OC)c2sc(-c3ccc(-n4cc(-c5cc(OC)c(OC)c(OC)c5)nn4)cc3)nc2c1 | 17.4 | 9.33 | 19.9 | 9.05 | 7.61
21 | COc1cc(-c2nc3cc(OC)c(OC)c(OC)c3s2)ccc1-n1cnnc1-c1cc(OC)c(OC)c(OC)c1 | 7.41 | 11.5 | 10.5 | 5.51 | 3.46
22 | COc1ccc2nc(-c3ccc(-n4nnnc4-c4cc(OC)c(OC)c(OC)c4)c(OC)c3)sc2c1 | 1.67 | 5.67 | 3.45 | 4.56 | 2.25
23 | COc1cc(-c2nncn2-c2ccc(-c3nc4cc(OC)c(OC)c(OC)c4s3)cc2)cc(OC)c1OC | 1.27 | 0.46 | 3.15 | 0.21 | 0.091
24 | COc1cc(-c2nncn2-c2ccc(-c3nc4cc(OC)c(OC)c(OC)c4s3)cc2C)cc(OC)c1OC | 1.25 | 0.7 | 2.99 | 0.21 | 0.23
25 | COc1cc(-c2nncn2-c2ccc(-c3nc4ccc(F)cc4s3)cc2)cc(OC)c1OC | 10.4 | 8.21 | 12.5 | 7 | 6.58
26 | COc1cc(-c2nnnn2-c2ccc(-c3nc4ccc(F)cc4s3)cc2C)cc(OC)c1OC | 1.69 | 1.14 | 3.23 | 0.97 | 0.24
27 | COc1cc(OC)c2sc(-c3ccc(-n4nnnc4-c4cc(OC)c(OC)c(OC)c4)cc3)nc2c1 | 22.4 | 19.9 | 31.6 | 10.2 | 7.24
28 | COc1cc(-c2nc3ccc(F)cc3s2)ccc1-n1cnnc1-c1cc(OC)c(OC)c(OC)c1 | 2.75 | 7.58 | 2.49 | 2.81 | 1.22
29 | COc1ccc2nc(-c3ccc(-n4cc(-c5cc(OC)c(OC)c(OC)c5)nn4)c(OC)c3)sc2c1 | 16.4 | 18.6 | 15.5 | 11.1 | 10.7
30 | COc1cc(-c2nnnn2-c2ccc(-c3nc4ccc(F)cc4s3)cc2)cc(OC)c1OC | 7.95 | 4.57 | 8.57 | 2.23 | 2.07
31 | COc1cc(-c2nnnn2-c2ccc(-c3nc4cc(OC)c(OC)c(OC)c4s3)cc2C)cc(OC)c1OC | 23.4 | 14.8 | 17.5 | 9.81 | 7.41
32 | COc1cc(OC)c2sc(-c3ccc(-n4cnnc4-c4cc(OC)c(OC)c(OC)c4)cc3)nc2c1 | 9.65 | 11.8 | 8.21 | 4.13 | 5.04
33 | COc1cc(OC)c2sc(-c3ccc(-n4nnnc4-c4cc(OC)c(OC)c(OC)c4)c(OC)c3)nc2c1 | 17 | 13.5 | 24.7 | 11.7 | 9.24
34 | COc1cc(-c2cn(-c3ccc(-c4nc5ccc(F)cc5s4)cc3C)nn2)cc(OC)c1OC | 8.05 | 7.33 | 10.8 | 6.76 | 3.38
